Assay results as given in ChEMBL document CHEMBL5390247, “Aryl azoles based scaffolds for disrupting tumor microenvironment” (Bioorg Med Chem, 2023).
The source made the active and inactive calls. No cut-off for these calls is given here.

Assays:
HT-29 [1] = experiment: Immunomodulatory activity in human HT-29 cells co-cultured with interferon gamma-stimulated THP-1 cells assessed as cell viability at 100 uM incubated for 48 hrs by flow cytometry analysis relative to control; type: functional; conditions: read-out: Activity
Method in brief: (§1)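 HT-29 cells at 10^5/well seeded and grown 24 h. Medium then replaced with medium containing IFN-γ (10 ng/ml), 5 × 10^5 THP-1 cells/well and compound at 100 µM; DMSO used as control. After 48 h, THP-1 cells collected from supernatant and cancer cells by trypsinisation. Both fixed in 4% paraformaldehyde and counted by flow cytometry relative to control.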

HT-29 [2] = experiment: Immunomodulatory activity in human HT-29 cells co-cultured with interferon gamma-stimulated THP-1 cells assessed as relative CD-47 protein expression in membrane at 100 uM incubated for 48 hrs by flow cytometry analysis relative to control; type: functional
HT-29 [3] = experiment: Antiproliferative activity against human HT-29 cells assessed as reduction in IL-6 secretion at 100 uM incubated for 48 hrs by ELISA assay; type: functional, cell-based
Method in brief: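 HT-29 monocultures at 10^5 cells/well treated 48 h with compound at 100 µM in 500 µL growth medium. Media collected and secreted IL-6 measured with a human IL-6 ELISA kit.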

[4] = Toxicity against interferon gamma-stimulated human THP-1 monocyte cells co-cultured with human HT-29 cells assessed as reduction in cell viability at 100 uM incubated for 48 hrs by flow cytometry analysis; type: cell-based; conditions: thp-1, 48 h; method in brief: as §1
HT-29 [5] = experiment: Immunomodulatory activity in human HT-29 cells co-cultured with interferon gamma-stimulated THP-1 cells assessed as IL-6 level at 100 uM incubated for 48 hrs by ELISA analysis (reference value: 192 +/- 16 pg/ml); type: functional
Method in brief: (§2)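 HT-29 cells co-cultured with IFN-γ (10 ng/ml)-stimulated THP-1 cells and treated 48 h with compound at 100 µM. Culture media collected and IL-6 measured by human IL-6 ELISA, in pg/mL and as % of control. Mean of three experiments.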

HT-29 [6] = experiment: Immunomodulatory activity in human HT-29 cells co-cultured with interferon gamma-stimulated THP-1 cells assessed as relative IL-6 level at 100 uM incubated for 48 hrs by ELISA analysis relative to control; type: functional; method in brief: as §2
HT-29 [7] = experiment: Immunomodulatory activity in human HT-29 cells co-cultured with interferon gamma-stimulated THP-1 cells assessed as relative PD-L1 protein expression in membrane at 100 uM incubated for 48 hrs by flow cytometry analysis relative to control; type: functional
HT-29 [8] = experiment: Immunomodulatory activity in human HT-29 cells co-cultured with interferon gamma-stimulated THP-1 cells assessed as inhibition of IL-6 secretion at 100 uM incubated for 48 hrs by ELISA analysis relative to control; type: functional; method in brief: as §2
MCF7 = experiment: Antiproliferative activity against human MCF7 cells assessed as reduction in cell viability incubated for 48 hrs by MTT assay; type: functional, cell-based; conditions: MCF7, 48 h
Method in brief: (§3)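 MTT dye-reduction assay. Cells at 5 × 10^3/well in DMEM with 10% FBS, treated with serial dilutions of compound (DMSO stocks) for 2 days at 37 °C, 5% CO2. MTT added for a further 3 h, formazan dissolved in DMSO, absorbance read at 550 nm. Viability expressed as % of untreated cells; IC50 determined graphically from three independent experiments.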

HMEC-1 [9] = experiment: Antiangiogenic activity in HMEC-1 cells assessed as inhibition of endothelial microtubes formation at 100 uM incubated for 24 hrs by matrigel based imaging analysis; type: functional, cell-based; conditions: Homo sapiens
Method in brief: (§4)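 HMEC-1 cells at 2 × 10^4 cells/well seeded on Matrigel (10 mg/mL, gelled 30 min at 37 °C) in EGM-2MV medium with SingleQuots, allowed to attach 30 min at 37 °C. Compounds then added in medium; after 24 h at 37 °C, microtube formation/destruction evaluated from pictures.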

HMEC-1 [10] = experiment: Antiangiogenic activity in HMEC-1 cells assessed as inhibition of endothelial microtubes formation at <75 uM incubated for 24 hrs by matrigel based imaging analysis; type: functional, cell-based; conditions: Homo sapiens; method in brief: as §4
[11] = Cytotoxicity against HEK293 cells assessed as reduction in cell viability incubated for 48 hrs by MTT assay; type: toxicity, cell-based; conditions: human; method in brief: as §3
HT-29 [12] = experiment: Antiproliferative activity against human HT-29 cells assessed as reduction in cell viability incubated for 48 hrs by MTT assay; type: functional, cell-based; conditions: HT-29, 48 h; method in brief: as §3
HT-29 [13] = experiment: Antiproliferative activity against human HT-29 cells assessed as relative VEGFR-2 protein expression in membrane at 100 uM incubated for 48 hrs by flow cytometry analysis relative to control; type: functional
HT-29 [14] = experiment: Immunomodulatory activity in human HT-29 cells co-cultured with interferon gamma-stimulated THP-1 cells assessed as inhibition of PD-L1 protein expression in cell surface at 100 uM incubated for 48 hrs by flow cytometry analysis relative to control; type: functional
HT-29 [15] = experiment: Antiproliferative activity against human HT-29 cells assessed as relative c-Myc protein expression at 100 uM incubated for 48 hrs by flow cytometry analysis relative to control; type: functional
HT-29 [16] = experiment: Antiproliferative activity against human HT-29 cells assessed as relative PD-L1 protein expression in whole cell at 100 uM incubated for 48 hrs by flow cytometry analysis relative to control; type: functional
HT-29 [17] = experiment: Immunomodulatory activity in human HT-29 cells co-cultured with interferon gamma-stimulated THP-1 cells assessed as reduction in IL-6 level at 100 uM incubated for 48 hrs by ELISA analysis relative to control; type: functional; parameters: scale not given: the % may be the effect or the level left; method in brief: as §2
HT-29 [18] = experiment: Antiproliferative activity against human HT-29 cells assessed as relative VEGFR-2 protein expression in whole cell at 100 uM incubated for 48 hrs by flow cytometry analysis relative to control; type: functional
HT-29 [19] = experiment: Immunomodulatory activity in human HT-29 cells co-cultured with interferon gamma-stimulated THP-1 cells assessed as inhibition of CD-47 protein expression at 100 uM incubated for 48 hrs by flow cytometry analysis relative to control; type: functional
HEK293 [20] = experiment: Anti-vasculogenic activity against HEK293 cells assessed as disruption of tube-like structures at <75 uM incubated for 24 hrs by Matrigel based imaging analysis; type: functional, cell-based; conditions: Homo sapiens
Method in brief: (§5)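 HEK-293 cells seeded at 5 × 10^4 cells/well on Matrigel (pre-incubated with medium 24 h at 37 °C), grown 24 h at 37 °C until tube-like structures form; compounds then added in medium and incubated a further 24 h at 37 °C. Disruption of preformed tube-like structures assessed by imaging.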

HT-29 [21] = experiment: Antiproliferative activity against human HT-29 cells assessed as relative PD-L1 protein expression in membrane at 100 uM incubated for 48 hrs by flow cytometry analysis relative to control; type: functional
A549 = experiment: Antiproliferative activity against human A549 cells assessed as reduction in cell viability incubated for 48 hrs by MTT assay; type: functional, cell-based; conditions: A549, 48 h; method in brief: as §3
HEK293 [22] = experiment: Anti-vasculogenic activity against HEK293 cells assessed as disruption of tube-like structures at 100 uM incubated for 24 hrs by Matrigel based imaging analysis; type: functional, cell-based; conditions: Homo sapiens; method in brief: as §5
HT-29 [23] = experiment: Immunomodulatory activity in human HT-29 cells co-cultured with interferon gamma-stimulated THP-1 cells assessed as inhibition of cell growth at 100 uM incubated for 48 hrs by flow cytometry analysis relative to control; type: functional; method in brief: as §1

Row | Structure (SMILES) | viability at 100 µM (HT-29 [1]) [%] | Activity (HT-29 [2]) [%] | Activity (HT-29 [3]) | Activity [4] | Activity (HT-29 [5]) [pg/mL] | Activity (HT-29 [6]) [%] | Activity (HT-29 [7]) [%] | IC50 (MCF7) [µM] | Activity (HMEC-1 [9]) | Activity (HMEC-1 [10]) | IC50 at 48 h [11] [µM] | Activity (HT-29 [13]) [%] | Activity (HT-29 [15]) [%] | Activity (HT-29 [16]) [%] | Activity (HT-29 [17]) [%] | Activity (HT-29 [18]) [%] | Activity (HEK293 [20]) | Activity (HT-29 [21]) [%] | Activity (HEK293 [22]) | inhibition at 100 µM (HT-29 [23]) [%] | also measured
1 | Nc1cccc(-c2cn(Cc3ccccc3Cl)nn2)c1 | 51 | 91 | inactive | Non-Toxic | 12 | 6 | 116 | – | – | – | – | – | – | – | – | – | – | – | – | – | inhibition at 100 µM (HT-29 [8]): > 80%
2 | Nc1cccc(-c2nnn(Cc3ccc(Br)cc3)n2)c1 | 6 | 60 | inactive | Non-Toxic | 5 | 3 | 70 | 44 | Active | inactive | > 100 | >100 | 76 | >100 | >95 | >100 | inactive | 92 | Active | > 90 | IC50 (HT-29 [12]): > 100 µM; inhibition at 100 µM (HT-29 [14]): 70%; inhibition at 100 µM (HT-29 [19]): > 30%; IC50 (A549): > 100 µM
3 | Nc1cccc(-c2nnn(Cc3ccc(Cl)cc3)n2)c1 | 22 | 93 | inactive | Non-Toxic | 11 | 6 | 114 | > 100 | Active | inactive | 91 | >100 | 80 | 99 | 94 | 96 | inactive | >100 | Active | > 70 | IC50 (HT-29 [12]): 72 µM; IC50 (A549): > 100 µM
4 | Nc1cccc(-c2nnn(Cc3ccccc3Br)n2)c1 | 23 | – | – | Non-Toxic | – | – | 65 | – | Active | inactive | – | >100 | 90 | >100 | – | 92 | inactive | 64 | Active | > 70 | inhibition at 100 µM (HT-29 [14]): 70%; inhibition at 100 µM (HT-29 [19]): > 30%
5 | Nc1cccc(-c2nnn(Cc3ccccc3Cl)n2)c1 | 61 | 86 | inactive | Non-Toxic | 6 | 3 | 93 | – | Active | inactive | – | 96 | >100 | >100 | >95 | 92 | inactive | 95 | Active | – | –
6 | Nc1cccc(-c2nnn(Cc3cccc(Br)c3)n2)c1 | 19 | – | – | Non-Toxic | – | – | 64 | – | Active | inactive | – | >100 | 83 | >100 | – | >100 | inactive | 66 | Active | > 70 | inhibition at 100 µM (HT-29 [14]): 70%; inhibition at 100 µM (HT-29 [19]): > 30%
7 | Nc1cccc(-c2nnn(Cc3cccc(Cl)c3)n2)c1 | 48 | 95 | inactive | Non-Toxic | 6 | 3 | 94 | 88 | Active | inactive | > 100 | 97 | 76 | 97 | >95 | 99 | inactive | >100 | Active | – | IC50 (HT-29 [12]): 81 µM; IC50 (A549): > 100 µM
8 | Nc1cccc(-c2cn(Cc3cccc(Cl)c3)nn2)c1 | 8 | 96 | inactive | Non-Toxic | 38 | 20 | 122 | – | – | – | – | – | – | – | – | – | – | – | – | > 90 | inhibition at 100 µM (HT-29 [8]): > 80%
